The results in this text go back to ChEMBL document CHEMBL4359855, “Targeting IRAK4 for Degradation with PROTACs” (ACS Med Chem Lett, 2019).

In brackets after ≈: the same amount, converted by molar mass. Activity calls are given as the source filed them. The calls are words filed in the database; no cut-off is given here.

The target of data set [1] is T1, von Hippel-Lindau disease tumor suppressor/Interleukin-1 receptor-associated kinase 4 (Homo sapiens, UniProt Q9NWZ3+P40337). Put plainly: Protac activity at VHL/IRAK4 in human PBMCs assessed as induction of degradation of IRAK4 at 0.1 to 10 uM incubated for 24 hrs by Western blot analysis. (In western blotting, separated proteins are transferred to a membrane and probed.)
Target sequence in this assay (P40337 whole entry, looked up, one chain of several): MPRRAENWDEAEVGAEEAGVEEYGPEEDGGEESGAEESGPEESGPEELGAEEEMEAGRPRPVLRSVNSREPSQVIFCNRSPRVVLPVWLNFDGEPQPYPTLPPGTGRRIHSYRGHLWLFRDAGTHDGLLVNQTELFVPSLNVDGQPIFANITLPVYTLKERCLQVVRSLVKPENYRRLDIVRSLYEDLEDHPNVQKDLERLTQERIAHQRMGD

In data set [2] the target is Interleukin-1 receptor-associated kinase 1 (Homo sapiens, UniProt P51617). Put plainly: Binding affinity to human IRK1 using myelin basic protein as substrate by [gamma-33P]-ATP assay.
Data set [3] has as its target T2, Interleukin-1 receptor-associated kinase 4 (Homo sapiens, UniProt Q9NWZ3).
T2 sequence (Q9NWZ3 whole entry): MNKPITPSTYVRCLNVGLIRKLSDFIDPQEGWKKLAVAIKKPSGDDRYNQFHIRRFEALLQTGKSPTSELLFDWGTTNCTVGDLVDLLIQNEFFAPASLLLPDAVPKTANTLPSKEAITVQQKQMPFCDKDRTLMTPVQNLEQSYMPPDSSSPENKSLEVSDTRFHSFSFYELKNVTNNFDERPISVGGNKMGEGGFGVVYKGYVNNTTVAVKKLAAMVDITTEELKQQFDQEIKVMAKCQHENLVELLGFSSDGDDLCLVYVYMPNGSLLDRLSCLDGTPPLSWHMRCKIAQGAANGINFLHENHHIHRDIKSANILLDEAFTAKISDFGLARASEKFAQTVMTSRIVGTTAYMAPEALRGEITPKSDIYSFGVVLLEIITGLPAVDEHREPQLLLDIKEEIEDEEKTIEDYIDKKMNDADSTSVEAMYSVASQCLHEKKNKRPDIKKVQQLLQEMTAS
In words: Binding affinity to human IRK4 using myelin basic protein as substrate by [gamma-33P]-ATP assay.

Data set [4] is described as follows: Chromatographic hydrophobicity index, log D of compound at pH 7.4. The class given is physicochemical. To be noted: buffer.
The target in data set [5] is E3 ubiquitin-protein ligase XIAP/Interleukin-1 receptor-associated kinase 4 (Homo sapiens) (UniProt Q9NWZ3+P98170). In words: Protac activity at IAP/IRAK4 in human PBMC assessed as induction of degradation of IRAK4 incubated for 24 hrs by Western blot analysis relative to control. The class given is protein assay. The procedure, abridged: (§1)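 PBMCs exposed to rising compound concentrations for 24 h. IRAK4 protein read by Western blot against DMSO-treated cells. Dmax is the maximum degradation observed.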

Data set [6] concerns the target T1, von Hippel-Lindau disease tumor suppressor/Interleukin-1 receptor-associated kinase 4. In words: Protac activity at VHL/IRAK4 in human dermal fibroblast assessed as reduction in IL-1beta stimulated IL-6 level at 300 nM incubated for 18 hrs followed by IL-1beta stimulation further incubated for 8 hrs by MSD assay. Format: protein assay. In short, it runs like this:
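Human dermal fibroblasts pretreated 18 h with 300 nM compound, then stimulated 8 h with IL-1β (10 ng/mL). Secreted IL-6 measured. n = 4, mean ± SE.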
Target sequence in this assay (P40337 whole entry, looked up, one chain of several): as the sequence (P40337 whole entry, looked up, one chain of several) above

Data set [7] shares this target. Put plainly: Protac activity at VHL/IRAK4 in human PBMC assessed as induction of degradation of IRAK4 incubated for 24 hrs by Western blot analysis relative to control. The class given is protein assay. The procedure, abridged:
as §1
Target sequence in this assay (P40337 whole entry, looked up, one chain of several): as the sequence (P40337 whole entry, looked up, one chain of several) above

In data set [8] the target is Protein cereblon/Interleukin-1 receptor-associated kinase 4 (Homo sapiens) (UniProt Q9NWZ3+Q96SW2). Put plainly: Protac activity at CRBN/IRAK4 in human PBMC assessed as induction of degradation of IRAK4 incubated for 24 hrs by Western blot analysis relative to control. The class given is protein assay. The procedure, abridged:
as §1

The nature of data set [9]: Solubility of compound. The class given is physicochemical.
In data set [10] the target is T3, von Hippel-Lindau disease tumor suppressor/Interleukin-1 receptor-associated kinase 4 (Homo sapiens, UniProt P40337+Q9NWZ3). Put plainly: Protac activity at VHL/IRAK4 in human PBMC assessed as reduction in R848-stimulated TNFalpha level preincubated for 18 hrs followed by R848 stimulation and measured after 8 hrs by MSD assay. The class given is protein assay. The procedure, abridged:
(§2)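 PBMCs pretreated 18 h with compound, then stimulated 8 h with R848 (2.5 μg/mL). Secreted cytokines measured by MSD electrochemiluminescence.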

Data set [11] has as its target T1, von Hippel-Lindau disease tumor suppressor/Interleukin-1 receptor-associated kinase 4. In words: Protac activity at VHL/IRAK4 in human dermal fibroblast assessed as induction of degradation of IRAK4 incubated for 24 hrs by Western blot analysis. The class given is protein assay. In short, it runs like this: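 Human dermal fibroblasts treated with compound for 24 h. IRAK4 protein measured by Western blot and DC50 derived.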
Target sequence in this assay (P40337 whole entry, one chain of several): as the sequence (P40337 whole entry, looked up, one chain of several) above

Data set [12] deals with T3, von Hippel-Lindau disease tumor suppressor/Interleukin-1 receptor-associated kinase 4. In words: Protac activity at VHL/IRAK4 in human PBMC assessed as reduction in R848-stimulated IL-1beta level preincubated for 18 hrs followed by R848-stimulation and measured after 8 hrs by MSD assay. Format: protein assay. In short, it runs like this:
as §2

Data set [13] has as its target T1, von Hippel-Lindau disease tumor suppressor/Interleukin-1 receptor-associated kinase 4. In words: Protac activity at VHL/IRAK4 in human epoxomicin PBMC assessed as increase in p21 accumulation at 0.01 to 10 uM incubated for 22 hrs by Western blot analysis. The class given is protein assay. In short, it runs like this: (§3)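 PBMCs pretreated 2 h with 10 μM epoxomicin, then given compound for a further 22 h. IRAK4 and p21 (proteasome-inhibition marker) read by Western blot against DMSO-treated cells.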
Target sequence in this assay (P40337 whole entry, looked up, one chain of several): as the sequence (P40337 whole entry, looked up, one chain of several) above

Data set [14] has the same target. Put plainly: Protac activity at VHL/IRAK4 in human epoxomicin pretreated PBMC assessed as induction of degradation of IRAK4 at 0.01 to 10 uM incubated for 22 hrs by Western blot analysis. Format: protein assay. The procedure, abridged: as §3
Target sequence in this assay (P40337 whole entry, looked up, one chain of several): as the sequence (P40337 whole entry, looked up, one chain of several) above
Data set [15] concerns the target T3, von Hippel-Lindau disease tumor suppressor/Interleukin-1 receptor-associated kinase 4. Put plainly: Protac activity at VHL/IRAK4 in human PBMC assessed as reduction in R848-stimulated IL-6 level preincubated for 18 hrs followed by R848 stimulation and measured after 8 hrs by MSD assay. Format: protein assay. The procedure, abridged: as §2
Data set [16] deals with T1, von Hippel-Lindau disease tumor suppressor/Interleukin-1 receptor-associated kinase 4. In words: Protac activity at VHL/IRAK4 in human PBMC assessed as induction of degradation of IRAK4 incubated for 24 hrs by Western blot analysis. The class given is protein assay. In short, it runs like this:
as §1
Target sequence in this assay (P40337 whole entry, one chain of several): as the sequence (P40337 whole entry, looked up, one chain of several) above

Data set [17] deals with T3, von Hippel-Lindau disease tumor suppressor/Interleukin-1 receptor-associated kinase 4. Put plainly: Protac activity at VHL/IRAK4 in human PBMC assessed as reduction in R848-stimulated IFNgamma preincubated for 18 hrs followed by R848 stimulation and measured after 8 hrs by MSD assay. Format: protein assay. The procedure, abridged: as §2
For data set [18] the target is unchanged. In words: Protac activity at VHL/IRAK4 in human PBMC assessed as reduction in R848-stimulated IL-8 level preincubated for 18 hrs followed by R848 stimulation and measured after 8 hrs by MSD assay. Format: protein assay. The procedure, abridged: as §2
Data set [19] has the same target. Put plainly: Protac activity at VHL/IRAK4 in human PBMC assessed as reduction in R848-stimulated IL-10 level preincubated for 18 hrs followed by R848 stimulation and measured after 8 hrs by MSD assay. The class given is protein assay. In short, it runs like this:
as §2

In data set [20] the target is T1, von Hippel-Lindau disease tumor suppressor/Interleukin-1 receptor-associated kinase 4. Put plainly: Protac activity at VHL/IRAK4 in human PBMC assessed as remaining IRAK4 level at 300 nM incubated for 24 hrs by Western blot analysis relative to control. Format: protein assay. In short, it runs like this: as §1
Target sequence in this assay (P40337 whole entry, looked up, one chain of several): as the sequence (P40337 whole entry, looked up, one chain of several) above
Data set [21] shares this target. Put plainly: Protac activity at VHL/IRAK4 in human PBMC assessed as remaining IRAK4 level at 100 nM incubated for 24 hrs by Western blot analysis relative to control. The class given is protein assay. The procedure, abridged:
as §1

The target is the same in data set [22]. Put plainly: Protac activity at VHL/IRAK4 in human PBMC assessed as remaining IRAK4 level at 1 uM incubated for 24 hrs by Western blot analysis relative to control. The class given is protein assay. The procedure, abridged: as §1
Data set [23] has the same target. In words: Protac activity at VHL/IRAK4 in human PBMC assessed as induction of degradation of IRAK4 at 3 uM incubated for 24 hrs by Western blot analysis relative to control. Format: protein assay. In short, it runs like this: as §1
For data set [24] the target is unchanged. Put plainly: Protac activity at VHL/IRAK4 in human PBMC assessed as remaining IRAK4 level at 10 uM incubated for 24 hrs by Western blot analysis relative to control. Format: protein assay. The procedure, abridged:
as §1

T3 sequence (P40337 whole entry, one chain of several): as the sequence (P40337 whole entry, looked up, one chain of several) above
Chain of Interleukin-1 receptor-associated kinase 1 (P51617 whole entry): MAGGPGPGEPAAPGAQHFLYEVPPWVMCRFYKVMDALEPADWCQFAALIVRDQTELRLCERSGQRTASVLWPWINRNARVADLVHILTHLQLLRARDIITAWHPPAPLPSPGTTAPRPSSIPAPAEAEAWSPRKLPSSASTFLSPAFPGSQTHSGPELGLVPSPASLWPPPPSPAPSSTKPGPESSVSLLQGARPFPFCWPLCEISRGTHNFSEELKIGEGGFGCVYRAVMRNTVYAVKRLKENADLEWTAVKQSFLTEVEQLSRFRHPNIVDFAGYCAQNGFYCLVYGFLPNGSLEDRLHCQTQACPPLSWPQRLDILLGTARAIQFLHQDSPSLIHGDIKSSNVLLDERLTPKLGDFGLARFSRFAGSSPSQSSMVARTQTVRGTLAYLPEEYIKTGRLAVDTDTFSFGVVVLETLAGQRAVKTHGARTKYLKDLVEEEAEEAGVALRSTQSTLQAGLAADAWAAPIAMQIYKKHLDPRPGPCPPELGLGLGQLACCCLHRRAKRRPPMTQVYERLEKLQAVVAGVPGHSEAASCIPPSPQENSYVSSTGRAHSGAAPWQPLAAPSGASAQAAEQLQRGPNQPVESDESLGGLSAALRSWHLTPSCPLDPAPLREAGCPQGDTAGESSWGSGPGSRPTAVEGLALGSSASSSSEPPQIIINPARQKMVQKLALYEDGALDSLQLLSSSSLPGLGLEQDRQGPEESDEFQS
Chain of Protein cereblon/Interleukin-1 receptor-associated kinase 4 (Homo sapiens) (Q96SW2 whole entry, looked up, one chain of several): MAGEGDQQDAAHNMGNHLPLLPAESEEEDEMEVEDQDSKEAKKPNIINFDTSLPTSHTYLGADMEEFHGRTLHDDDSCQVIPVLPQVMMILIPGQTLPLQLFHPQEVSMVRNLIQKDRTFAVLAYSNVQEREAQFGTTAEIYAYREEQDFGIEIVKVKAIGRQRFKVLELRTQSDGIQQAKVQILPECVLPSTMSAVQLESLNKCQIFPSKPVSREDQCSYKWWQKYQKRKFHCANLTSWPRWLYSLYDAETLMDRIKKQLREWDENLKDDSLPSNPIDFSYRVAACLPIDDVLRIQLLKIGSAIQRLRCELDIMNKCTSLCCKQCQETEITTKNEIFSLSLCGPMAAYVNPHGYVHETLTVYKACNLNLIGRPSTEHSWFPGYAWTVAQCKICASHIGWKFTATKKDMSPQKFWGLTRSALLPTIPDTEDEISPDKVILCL
Chain of E3 ubiquitin-protein ligase XIAP/Interleukin-1 receptor-associated kinase 4 (Homo sapiens) (P98170 whole entry, looked up, one chain of several): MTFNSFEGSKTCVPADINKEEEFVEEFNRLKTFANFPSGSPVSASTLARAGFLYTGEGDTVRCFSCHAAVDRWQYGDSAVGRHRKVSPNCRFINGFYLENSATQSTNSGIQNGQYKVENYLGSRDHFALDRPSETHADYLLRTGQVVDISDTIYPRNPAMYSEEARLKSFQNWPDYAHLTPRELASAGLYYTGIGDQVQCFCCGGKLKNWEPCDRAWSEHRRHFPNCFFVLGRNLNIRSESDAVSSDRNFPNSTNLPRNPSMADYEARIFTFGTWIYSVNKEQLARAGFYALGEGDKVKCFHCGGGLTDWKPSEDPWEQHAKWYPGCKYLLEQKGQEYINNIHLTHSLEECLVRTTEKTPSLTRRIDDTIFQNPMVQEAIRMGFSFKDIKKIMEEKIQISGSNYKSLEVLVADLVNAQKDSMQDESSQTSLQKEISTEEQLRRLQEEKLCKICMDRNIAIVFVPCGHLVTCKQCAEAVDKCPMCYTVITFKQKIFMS

On to `CN[C@@H](C)C(=O)N[C@H](C(=O)N1C[C@@H](NC(=O)CCCCCCCCCCC#Cc2cnc(OC[C@@H]3CCC(=O)N3)c3cc(OC)c(C(N)=O)cc23)C[C@H]1C(=O)N[C@@H]1CCCc2ccccc21)C1CCCCC1`, for which the outcome in data set [1] was inactive. Moreover, the IC50 in data set [2] stood at 6940 nM; in data set [3], 21 nM. Further, the “Chromatographic log D at pH 7.4 (ChromLogD)” value (“Chromatographic log D” below) in data set [4] was found to be 6.56. The Emax in [5] was found to be 0%.

Consider `CC[C@@H]1[C@H](F)C(=O)N[C@@H]1COc1nccc2cc(C(N)=O)c(OC)cc12`, for which the outcome in data set [6] was inactive.

`COc1cc2c(OC[C@@H]3CCC(=O)N3)ncc(C#CCOCCOCCOCCC(=O)N[C@H](C(=O)N3C[C@H](O)C[C@H]3C(=O)NCc3ccc(-c4scnc4C)cc3)C(C)(C)C)c2cc1C(N)=O`: the result in data set [1] was inactive. Also, the concentration for half-maximal inhibition (IC50) was above 10000 nM in data set [2] and 0.29 nM in data set [3]. In data set [7], the Emax came to 0%. In data set [4], the “Chromatographic log D” value was 3.18.

On to `COc1cc2c(OC[C@@H]3CCC(=O)N3)ncc(C#CCCCCCCCCCCOc3cccc4c3C(=O)N(C3CCC(=O)NC3=O)C4=O)c2cc1C(N)=O` (some centres not stated), for which the outcome in [1] was inactive. Further, the values for the IC50 in [2] and in [3] were above 10000 nM and 2.5 nM, respectively. Besides, in data set [8], the Emax is 0%. Further, in data set [4], the “Chromatographic log D” value is given as 6.01.

`CN[C@@H](C)C(=O)N[C@H](C(=O)N1C[C@@H](NC(=O)CCOCCOCCOCC#Cc2cnc(OC[C@@H]3CCC(=O)N3)c3cc(OC)c(C(N)=O)cc23)C[C@H]1C(=O)N[C@@H]1CCCc2ccccc21)C1CCCCC1`: the outcome in data set [1] was inactive. Besides, the IC50 in data set [2] was above 10000 nM; in data set [3], 0.022 nM. Moreover, in data set [4], the “Chromatographic log D” value turned out to be 3.79. In addition, the Emax in [5] came out at 0%.

As to `COc1cc2c(OC[C@@H]3CCC(=O)N3)ncc(C#CCOCCOCCOCCOc3cccc4c3C(=O)N(C3CCC(=O)NC3=O)C4=O)c2cc1C(N)=O` (some centres not stated), the result in [1] was inactive. Moreover, the Emax in [8] was 0%.

Molecule `CC[C@@H]1[C@H](F)C(=O)N[C@@H]1COc1ncc(C#CCN2CCC3(CC2)CCN(c2ncc(C(=O)N[C@H](C(=O)N4C[C@H](O)C[C@H]4C(=O)NCc4ccc(-c5scnc5C)cc4)C(C)(C)C)cn2)CC3)c2cc(C(N)=O)c(OC)cc12` had a solubility in [9] of 5 µM (≈ 5.43 µg/mL). In addition, the IC50 in data set [10] was 50.1 nM; in data set [12], 39.8 nM; in data set [15], 63.1 nM; in [17], 31.6 nM; in [18] it was 79.4 nM; in data set [19], 316 nM. Further, the figures for the DC50 in data set [11] and in data set [16] were 36 nM and 151 nM, respectively. Moreover, the result in data set [13] was Active. The result in data set [6] and in data set [14] was inactive. In addition, the “Chromatographic log D” value in data set [4] came to 4.97.

Take `COc1cc2c(OC[C@@H]3CCC(=O)N3)ncc(C#CCCC(=O)N[C@H](C(=O)N3C[C@H](O)C[C@H]3C(=O)NCc3ccc(-c4scnc4C)cc3)C(C)(C)C)c2cc1C(N)=O`: the outcome in data set [1] was inactive.

For `COc1cc2c(OC[C@@H]3CCC(=O)N3)ncc(C#CCCCCCCCCCCC(=O)N[C@H](C(=O)N3C[C@H](O)C[C@H]3C(=O)NCc3ccc(-c4scnc4C)cc3)C(C)(C)C)c2cc1C(N)=O`, the IC50 was above 10000 nM in [2] and 0.099 nM in data set [3]. Also, the Activity in data set [20] stood at 80%; in data set [21] it was 101%; in data set [22] it was 81%; in data set [24], 65%. The Emax in data set [23] is 50%. Further, the “Chromatographic log D” value in data set [4] worked out at 5.82.

For `COc1cc2c(OC[C@@H]3CCC(=O)N3)ncc(C#CCCCC(=O)N[C@H](C(=O)N3C[C@H](O)C[C@H]3C(=O)NCc3ccc(-c4scnc4C)cc3)C(C)(C)C)c2cc1C(N)=O`, the outcome in data set [1] was inactive.

On to `CC[C@@H]1[C@H](F)C(=O)N[C@@H]1COc1ncc(C#CCCCCCCCCCCC(=O)N[C@H](C(=O)N2CC(O)CC2C(=O)NCc2ccc(-c3scnc3C)cc2)C(C)(C)C)c2cc(C(N)=O)c(OC)cc12` (single isomer, unassigned), for which, in data set [9], the solubility is below 1 µM. Moreover, in [16], the DC50 amounted to 259 nM. Besides, the “Chromatographic log D” value in data set [4] came out at 6.44.

On to `COc1cc2c(OC[C@@H]3CCC(=O)N3)ncc(Br)c2cc1C(N)=O`, for which the IC50 in data set [2] was above 10000 nM; in data set [3], 2.1 nM. For the same molecule, the “Chromatographic log D” value in data set [4] came to 2.1.

As usually defined, the IC50 is the point on the concentration scale where inhibition reaches its midpoint. As usually defined, the Emax is the size of the effect at its maximum, as opposed to the concentration needed. One may read the solubility as the concentration that dissolves in the medium under given conditions. As a reminder, the DC50 is the midpoint of the concentration-degradation curve.
